# Assay outcomes as filed in PubChem.
# Sampled rows, rich in hits. Any-hit rate of the full collection: about 4.1%.
# KCNQ1 block: inhibitors of human KCNQ1 channel, primary screen, cell-based, thallium flux, high-throughput; CHO-K1 KCNQ1, FluxOR thallium flux fluorescence; active compounds read high; AID 2642, 2010; B-score at 10 µM; 310,000 compounds, 1.3% hits;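 active = compounds whose thallium flux B-score, printed positive for inhibition, exceeds three library SD while starting fluorescence stays within three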;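 note: channel opened by potassium depolarization with thallium stimulus after 20 min compound exposure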
# Target sequence (P51787 whole entry, looked up): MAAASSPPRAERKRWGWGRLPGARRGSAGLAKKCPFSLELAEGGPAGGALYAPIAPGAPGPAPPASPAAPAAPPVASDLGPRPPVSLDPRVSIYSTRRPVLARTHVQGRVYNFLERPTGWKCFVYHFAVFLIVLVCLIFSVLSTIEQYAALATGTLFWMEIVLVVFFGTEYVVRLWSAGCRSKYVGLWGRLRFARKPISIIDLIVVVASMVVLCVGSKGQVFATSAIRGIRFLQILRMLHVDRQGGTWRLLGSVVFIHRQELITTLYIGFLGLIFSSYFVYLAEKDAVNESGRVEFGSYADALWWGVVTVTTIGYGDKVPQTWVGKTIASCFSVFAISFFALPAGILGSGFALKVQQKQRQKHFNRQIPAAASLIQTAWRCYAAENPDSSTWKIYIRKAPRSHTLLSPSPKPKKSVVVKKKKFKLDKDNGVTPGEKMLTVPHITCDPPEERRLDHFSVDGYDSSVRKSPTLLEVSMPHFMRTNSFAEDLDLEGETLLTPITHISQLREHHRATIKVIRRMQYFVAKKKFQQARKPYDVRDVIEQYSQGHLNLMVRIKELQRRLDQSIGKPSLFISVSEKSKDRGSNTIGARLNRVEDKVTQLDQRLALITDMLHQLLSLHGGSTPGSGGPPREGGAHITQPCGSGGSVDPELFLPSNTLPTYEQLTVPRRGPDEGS
# KCNK3 block: human KCNK3 channel inhibitors, primary screen, CHO cells, FluxOR thallium flux, B-score. FluxOR fluorescence; active compounds read low. B-score at 10 µM. 340,000 compounds, 0.84% hits. AID 602410, 2012;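 active = B-score under library mean minus 4 SD, starting fluorescence ratio at most library mean plus 5 SD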;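 note: more negative B-score means stronger inhibition of thallium flux through KCNK3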
# hERG rescue: hERG rescue from dofetilide block, primary screen, cell-based, CHO-hERG, FluxOR thallium flux, dofetilide IC70. 310,000 compounds, 0.51% hits. dofetilide IC70 present. Voltage-gated inwardly rectifying potassium channel KCNH2 (Homo sapiens), Q12809. activation (rescue from dofetilide block), less the hit threshold, % at 10 µM;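 active = activation above the mean of controls blocked by dofetilide plus 5 SD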;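 note: thallium influx through hERG after potassium depolarization seen as dye fluorescence rise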
# KCC2 mod: KCC2 cotransporter modulators, thallium flux, primary screen, cell-based, HEK293 KCC2, FluoZin-2 fluorescence, MLSMR; Solute carrier family 12 member 5 (Homo sapiens), Q9H2X9; KCC2 cells, thallium flux FluoZin-2 fluorescence; B-score of Tl+ flux slope (higher = more flux/activation; lower = inhibition) at 10 µM; 190,000 compounds, 2.2% hits;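 active = thallium flux slope and its plate-corrected score both differing from the plate sample mean at a set confidence after two filtering rounds, in either direction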;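 note: slope of fluorescence scaled to starting intensity during 10 to 20 s after thallium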
# KCNK9 inh: KCNK9 potassium channel inhibitors, primary screen, HEK293 cells, thallium flux; B-score at 10 µM; AID 488922, 2010; FluxOR thallium flux fluorescence; active compounds read low; 310,000 compounds, 1.2% hits;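 active = ratio B-score over 3 SD below the library mean, with starting fluorescence within 5 SD of its mean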;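 note: negative B-score means less thallium flux so channel inhibition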
# KCNQ1 act: potentiators or activators of KCNQ1 channel, primary screen, cell-based, thallium flux, high-throughput; B-score at 10 µM; 310,000 compounds, 0.35% hits; CHO-K1 KCNQ1, thallium flux FluxOR fluorescence; active compounds read high; Potassium voltage-gated channel subfamily KQT member 1 (Homo sapiens), P51787; AID 2648, 2010;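 active = fluorescence ratio B-score, a plate-corrected score, at least three library SD, with initial intensity B-score within 5 SD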
#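 System: CHO-K1 cells stably expressing KCNQ1 / Medium: assay buffer for compound exposure, DMSO matched across wells / Reagent: thallium- and potassium-containing depolarizing buffer / Compound: one concentration, matched DMSO / Incubation: 20 min compound pretreatment at room temperature / Measured by: kinetic FluxOR fluorescence, 10 s baseline plus 110 s post-stimulus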
# Numbers without * were called inactive; i = inactive; · = no result shown.
SMILES,KCNQ1 block,KCNK3 block,hERG rescue,KCC2 mod,KCNK9 inh,KCNQ1 act
COC(=O)CCC(C(=O)CN1C(=O)c2ccccc2C1=O)N1C(=O)c2ccccc2C1=O (centres undefined),·,i,·,·,·,·
COc1ccc(S(=O)(=O)Cc2ccc(C(=O)N3CCN(c4cc(Cl)ccc4C)CC3)o2)cc1,6*,i,-5,-0.0084,i,i
O=C(Nc1ccccc1N1CCOCC1)c1cccs1,i,i,-6,·,i,i
Cc1ccc(NC(=O)c2ccc3c(c2)CCN3S(C)(=O)=O)c(C)c1,i,i,5.3*,·,i,i
Cc1ccc(C(=O)c2cc([N+](=O)[O-])ccc2N2CCCCC2)cc1,i,i,-12,-0.39,-7.4*,i
COC(=O)[C@]1(Cc2ccccc2)N[C@H](CN(C)S(=O)(=O)c2ccc(C(C)(C)C)cc2)[C@@H]2C(=O)N(C)C(=O)[C@@H]21,·,i,·,·,·,·
COc1cccc(-c2nc(=S)c3c(n2Cc2ccco2)CCCC3)c1,i,i,-10,13*,i,i
O=C(Nc1nnc(-c2ccc(Cl)cc2)o1)C1=COCCO1,i,i,-6,9.4*,i,i
COc1ccc2c(c1OC)C(=O)OC2Nc1nc(-c2ccc(-c3ccccc3)cc2)cs1 (centres undefined),i,i,-14,-2.8,-7.1*,i
COC(=O)c1c(C)oc(C)c1S(=O)(=O)NCc1ccc(Cl)cc1Cl,i,i,-4,-0.76,-7.5*,i
O=C(Nc1ccc(Cl)cc1)Nc1nnc(-c2ccncc2)s1,i,i,-11,0.7,i,i
OC(CNCCc1ccc(Cl)cc1)COc1cc(Cl)ccc1Cl (centres undefined),9*,i,-17,·,i,i
COC(=O)NNC(=O)COc1ccc2ccccc2c1Br,i,i,-6,-2.5,i,i
COc1ccc([N+](=O)[O-])cc1Nc1c2ccccc2nc2ccccc12,8*,i,-8,·,i,i
O=C(c1ccc(COc2ccccc2Cl)o1)N1CCN(c2ccccc2)CC1,i,i,-17,-1.7,i,i
Cc1cc(C)cc(OCC(=O)Nc2nc(-c3cccnc3)cs2)c1,i,i,-4,·,i,i
CCCCCCCN1C(Nc2ccccc2)=NC[C@@H]1Cc1ccccc1,7*,i,-22,·,i,i
Cc1ccc(CNC(=O)c2sccc2-n2cccc2)cc1,i,i,-4,6.9*,i,i
CC1CCc2nc3ccccc3c(C(=O)OCC(=O)NC3CCS(=O)(=O)C3)c2C1 (centres undefined),i,i,-10,0.23,i,i
CCOc1ccccc1N1CCN(C(=O)c2cc(-c3cc(OC)ccc3OC)nc3ccccc23)CC1,6*,i,-19,·,i,i
O=c1c2c3c(sc2[nH]c(=S)n1Cc1ccco1)CCC3,i,i,11*,78*,i,15*
Cc1cccc(C(=O)N2CCCCCC2)c1,i,i,-9,0.076,i,i
COc1cc(/C=N/N(c2ccccc2)c2ccccc2)ccc1O,11*,i,-2,·,i,i
CCNC(=O)NC(=O)COC(=O)CCCSc1nc2ccccc2[nH]1,i,i,0,0.26,i,i
CCCOc1ccc(N2C(=O)CC(NCC(=O)OCC)C2=O)cc1 (centres undefined),i,i,-7,·,i,i
